In brackets after ≈: the same amount, converted by molar mass.
Tests used:
[1] = target: T1, Phosphatidylinositol 4,5-bisphosphate 3-kinase catalytic subunit beta isoform (Homo sapiens, UniProt P42338); test: Inhibition of PI3Kbeta in human MAD-MB-468 cells assessed as inhibition of Ser473 Akt phosphorylation by cellular potency assay
[2] = Apparent permeability from apical (pH 6.5) to […] of human Caco2 cells; type: ADME, cell-based; conditions: Caco-2, pH 6.5
[3] = Buffer/octanol partition coefficient, log D of the compound at pH 7.4 by shake flask method; type: physicochemical
How it was run: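 LogD at pH 7.4 was measured by shake-flask with a buffer/octanol volume ratio of 100:1.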

[4] = Intrinsic clearance in human hepatocytes measured per 10^6 cells; type: ADME, cell-based, Hepatocyte; conditions: read-out: CLH
How it was run: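 Intrinsic clearance was measured in human hepatocytes and is expressed in µL/min/10^6 cells.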

[5] = Solubility of the compound in phosphate buffer at pH 7.4; type: physicochemical
How it was run: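 Solubility was measured from solid material in phosphate buffer at pH 7.4.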

[6] = Ratio of total plasma concentration in PTEN-null human PC3 cells xenografted in SCID mouse at 50 mg/kg, po single dose at 0.5 hrs to IC50 for PI3Kbeta in human […] cells; parameters: species or system PC-3
How it was run: (§1)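 SCID mice bearing PTEN-null PC3 prostate tumour xenografts got a single oral dose given as a suspension. Total plasma concentration was measured at the sampled time points (0.5, 4 or 8 h). The value is the […] cover over the PI3Kβ cellular IC50, which comes from inhibition of Ser473 Akt phosphorylation in PTEN-null MDA-MB-468 breast adenocarcinoma cells.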

[7] = Ratio of total plasma concentration in PTEN-null human PC3 cells xenografted in SCID mouse at 50 mg/kg, po single dose at 4 hrs to IC50 for PI3Kbeta in human […] cells; parameters: species or system PC-3; how it was run: as §1
[8] = target: T2, Phosphatidylinositol 4,5-bisphosphate 3-kinase catalytic subunit alpha isoform (Homo sapiens, UniProt P42336); test: Inhibition of human recombinant PI3Kalpha assessed as depletion of ATP substrate by Ultra Glo luciferase assay
How it was run: (§2)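 Enzyme IC50s are reported as the geometric mean of 3 or more values.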

[9] = target: T1, Phosphatidylinositol 4,5-bisphosphate 3-kinase catalytic subunit beta isoform; test: Inhibition of human recombinant PI3Kbeta assessed as depletion of ATP substrate by Ultra Glo luciferase assay; how it was run: as §2
[10] = target: Phosphatidylinositol 4,5-bisphosphate 3-kinase catalytic subunit gamma isoform (Homo sapiens, UniProt P48736); test: Inhibition of human recombinant PI3Kgamma assessed as depletion of ATP substrate by Ultra Glo luciferase assay; how it was run: as §2
[11] = target: T3, Phosphatidylinositol 4,5-bisphosphate 3-kinase catalytic subunit delta isoform (Homo sapiens, UniProt O00329); test: Inhibition of human recombinant PI3Kdelta assessed as depletion of ATP substrate by Ultra Glo luciferase assay; how it was run: as §2
T3 sequence (O00329 whole entry): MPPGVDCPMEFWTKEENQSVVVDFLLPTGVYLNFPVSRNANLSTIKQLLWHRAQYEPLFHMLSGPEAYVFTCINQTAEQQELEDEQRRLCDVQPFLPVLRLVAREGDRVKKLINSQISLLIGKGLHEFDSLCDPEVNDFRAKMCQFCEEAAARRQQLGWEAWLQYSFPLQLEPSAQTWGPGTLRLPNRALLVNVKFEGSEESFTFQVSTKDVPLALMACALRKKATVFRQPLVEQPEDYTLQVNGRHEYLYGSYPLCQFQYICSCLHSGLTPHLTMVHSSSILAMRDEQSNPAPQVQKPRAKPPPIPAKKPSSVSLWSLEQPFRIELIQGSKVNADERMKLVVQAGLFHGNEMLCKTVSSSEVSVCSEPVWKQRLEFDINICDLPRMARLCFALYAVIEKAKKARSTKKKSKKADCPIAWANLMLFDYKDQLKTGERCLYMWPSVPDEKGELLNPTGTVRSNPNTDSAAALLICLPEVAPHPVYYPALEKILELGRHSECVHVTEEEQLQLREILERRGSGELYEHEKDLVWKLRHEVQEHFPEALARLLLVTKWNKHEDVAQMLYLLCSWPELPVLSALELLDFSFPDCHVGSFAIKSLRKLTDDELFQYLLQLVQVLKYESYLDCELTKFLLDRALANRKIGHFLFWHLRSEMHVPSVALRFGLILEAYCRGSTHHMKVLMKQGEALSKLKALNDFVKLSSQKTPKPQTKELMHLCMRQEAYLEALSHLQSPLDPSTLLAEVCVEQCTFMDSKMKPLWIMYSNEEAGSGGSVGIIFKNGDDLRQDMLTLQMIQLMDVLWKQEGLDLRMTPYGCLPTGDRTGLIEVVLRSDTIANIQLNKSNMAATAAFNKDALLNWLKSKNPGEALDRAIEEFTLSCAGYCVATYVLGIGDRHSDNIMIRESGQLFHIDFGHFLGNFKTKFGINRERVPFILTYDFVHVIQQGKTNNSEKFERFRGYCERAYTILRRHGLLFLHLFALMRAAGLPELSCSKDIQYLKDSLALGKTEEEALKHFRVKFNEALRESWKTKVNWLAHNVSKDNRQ

[12] = target: T2, Phosphatidylinositol 4,5-bisphosphate 3-kinase catalytic subunit alpha isoform; test: Inhibition of PI3Kalpha in human BT474 cells assessed as inhibition of […] Akt phosphorylation after 2 hrs by fluorescence assay; type: cell-based, BT-474
How it was run: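 BT474 cells were seeded in DMEM with 10% FCS and 1% glutamine and left to adhere overnight, then treated with compound in DMSO for 2 h at 37 °C and 5% CO2. Cells were lysed with a phosphatase/protease-inhibitor buffer. Lysate was captured on anti-total-Akt plates, probed with anti-phospho-Akt Thr308 and an HRP secondary, and read by fluorescence (ex 325/em 420 nm). Values are the geometric mean of ≥2 determinations.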

[13] = Fraction unbound in mouse plasma; type: ADME, cell-free
How it was run: (§3)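 Protein binding was measured in nude mouse plasma and in human plasma and is expressed as fraction unbound (%).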

[14] = Fraction unbound in human plasma; type: ADME, cell-free; how it was run: as §3
[15] = Clearance in mouse plasma at 5 umol/kg, iv and 30 umol/kg, po; type: ADME, organism-based
How it was run: (§4)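 […] mice were dosed at 5 µmol/kg i.v. and 30 µmol/kg p.o. Clearance is given in mL/min/kg and oral bioavailability in %.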

[16] = Bioavailability in mouse plasma at 5 umol/kg, iv and 30 umol/kg, po; type: ADME, organism-based; how it was run: as §4
Mus musculus [17] = test: Inhibition of Akt phosphorylation in SCID mouse xenografted with PTEN-null human PC3 cells at 50 mg/kg, po measured after 30 mins; type: functional; conditions: PC-3, 0.5 h
How it was run: (§5)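 SCID mice carrying PTEN-null PC3 prostate xenografts received a single oral dose as a suspension (50, 100 or 200 mg/kg).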

Mus musculus [18] = test: Inhibition of Akt phosphorylation in SCID mouse xenografted with PTEN-null human PC3 cells at 50 mg/kg, po measured after 4 hrs; type: functional; conditions: PC-3, 4 h; how it was run: as §5
[19] = Total plasma concentration in SCID mouse xenografted with PTEN-null human PC3 cells at 50 mg/kg, po measured after 30 mins; type: ADME, organism-based, PC-3; parameters: dose 50 mg/kg, route oral
How it was run: (§6)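 Total plasma concentration was measured in SCID mice carrying PC3 xenografts after a single oral dose given as a suspension (50, 100 or 200 mg/kg). Samples were taken at 0.5 to 8 h.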

[20] = Total plasma concentration in SCID mouse xenografted with PTEN-null human PC3 cells at 50 mg/kg, po measured after 4 hrs; type: ADME, organism-based, PC-3; parameters: dose 50 mg/kg, route oral; how it was run: as §6
Homo sapiens [21] = organism: Homo sapiens; test: Ratio of IC50 for PI3Kalpha human BT474 cells to IC50 PI3Kbeta in human […] cells
Homo sapiens [22] = organism: Homo sapiens; test: Ratio of IC50 for human recombinant PI3Kalpha to IC50 human recombinant PI3Kbeta
How it was run: (§7)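 Ratio is taken from enzyme IC50 values, each the geometric mean of 3 or more determinations. In the PI3Kβ enzyme assay, functional enzyme concentration was measured experimentally. The tight-binding limit, half that concentration, is 10 nM, so β IC50 values near that floor set a cap on the ratio.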

Homo sapiens [23] = organism: Homo sapiens; test: Ratio of IC50 for human recombinant PI3Kgamma to IC50 human recombinant PI3Kbeta; how it was run: as §7

Phosphatidylinositol 4,5-bisphosphate 3-kinase catalytic subunit gamma isoform, sequence (P48736 whole entry, canonical isoform): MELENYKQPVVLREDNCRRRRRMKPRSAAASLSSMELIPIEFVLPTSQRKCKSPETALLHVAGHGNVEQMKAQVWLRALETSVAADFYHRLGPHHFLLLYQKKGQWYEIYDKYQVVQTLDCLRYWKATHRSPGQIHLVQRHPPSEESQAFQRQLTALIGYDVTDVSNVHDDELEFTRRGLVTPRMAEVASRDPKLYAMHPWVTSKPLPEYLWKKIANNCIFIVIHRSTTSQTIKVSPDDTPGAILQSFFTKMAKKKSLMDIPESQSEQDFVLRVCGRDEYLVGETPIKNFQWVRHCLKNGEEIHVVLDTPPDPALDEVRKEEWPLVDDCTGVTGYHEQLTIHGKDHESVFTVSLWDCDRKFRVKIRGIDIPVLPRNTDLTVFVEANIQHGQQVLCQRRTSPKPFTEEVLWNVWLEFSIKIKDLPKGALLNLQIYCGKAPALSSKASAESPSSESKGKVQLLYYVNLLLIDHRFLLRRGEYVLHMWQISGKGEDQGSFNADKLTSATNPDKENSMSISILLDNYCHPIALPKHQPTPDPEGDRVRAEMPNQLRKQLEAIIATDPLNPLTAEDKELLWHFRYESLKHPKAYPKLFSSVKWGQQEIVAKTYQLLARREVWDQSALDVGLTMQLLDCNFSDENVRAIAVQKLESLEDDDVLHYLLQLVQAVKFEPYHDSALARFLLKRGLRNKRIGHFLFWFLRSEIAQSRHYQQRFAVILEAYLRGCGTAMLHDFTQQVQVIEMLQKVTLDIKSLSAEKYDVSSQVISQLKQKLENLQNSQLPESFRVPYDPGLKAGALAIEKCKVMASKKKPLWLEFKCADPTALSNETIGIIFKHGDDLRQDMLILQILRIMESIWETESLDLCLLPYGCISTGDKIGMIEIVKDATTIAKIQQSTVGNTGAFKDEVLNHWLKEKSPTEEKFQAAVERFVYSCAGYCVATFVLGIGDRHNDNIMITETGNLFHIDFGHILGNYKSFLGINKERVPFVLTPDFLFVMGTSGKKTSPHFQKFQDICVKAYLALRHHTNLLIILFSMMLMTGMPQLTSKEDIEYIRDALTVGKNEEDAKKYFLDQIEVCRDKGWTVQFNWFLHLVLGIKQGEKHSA
T1 sequence (P42338 whole entry, canonical isoform): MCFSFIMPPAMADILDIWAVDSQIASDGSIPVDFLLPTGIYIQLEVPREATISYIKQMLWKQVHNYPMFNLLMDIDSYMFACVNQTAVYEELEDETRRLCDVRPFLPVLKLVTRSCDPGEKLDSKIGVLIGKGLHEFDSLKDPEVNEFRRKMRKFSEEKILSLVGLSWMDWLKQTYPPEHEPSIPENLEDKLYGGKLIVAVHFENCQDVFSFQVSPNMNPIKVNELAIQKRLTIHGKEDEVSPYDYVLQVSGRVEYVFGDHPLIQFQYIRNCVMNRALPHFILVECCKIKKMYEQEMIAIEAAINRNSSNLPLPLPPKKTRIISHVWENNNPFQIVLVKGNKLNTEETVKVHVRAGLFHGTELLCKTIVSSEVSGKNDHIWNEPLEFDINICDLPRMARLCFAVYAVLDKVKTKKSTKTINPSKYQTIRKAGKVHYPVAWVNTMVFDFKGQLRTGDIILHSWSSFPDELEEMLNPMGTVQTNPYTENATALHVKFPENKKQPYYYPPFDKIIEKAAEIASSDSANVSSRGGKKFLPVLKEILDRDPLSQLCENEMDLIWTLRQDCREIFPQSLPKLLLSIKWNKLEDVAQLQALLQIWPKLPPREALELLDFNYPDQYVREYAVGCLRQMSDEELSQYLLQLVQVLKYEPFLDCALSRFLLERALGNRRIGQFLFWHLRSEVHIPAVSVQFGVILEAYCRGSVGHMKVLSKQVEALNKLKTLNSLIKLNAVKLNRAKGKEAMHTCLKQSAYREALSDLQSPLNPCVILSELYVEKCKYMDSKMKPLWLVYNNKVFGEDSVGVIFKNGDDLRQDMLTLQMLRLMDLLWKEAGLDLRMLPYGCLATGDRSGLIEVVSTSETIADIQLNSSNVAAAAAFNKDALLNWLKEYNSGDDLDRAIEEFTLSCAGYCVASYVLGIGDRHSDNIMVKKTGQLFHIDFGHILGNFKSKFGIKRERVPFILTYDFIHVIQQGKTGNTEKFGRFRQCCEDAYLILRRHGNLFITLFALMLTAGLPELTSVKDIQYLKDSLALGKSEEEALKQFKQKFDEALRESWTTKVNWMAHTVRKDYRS
T2 sequence (P42336 whole entry, canonical isoform): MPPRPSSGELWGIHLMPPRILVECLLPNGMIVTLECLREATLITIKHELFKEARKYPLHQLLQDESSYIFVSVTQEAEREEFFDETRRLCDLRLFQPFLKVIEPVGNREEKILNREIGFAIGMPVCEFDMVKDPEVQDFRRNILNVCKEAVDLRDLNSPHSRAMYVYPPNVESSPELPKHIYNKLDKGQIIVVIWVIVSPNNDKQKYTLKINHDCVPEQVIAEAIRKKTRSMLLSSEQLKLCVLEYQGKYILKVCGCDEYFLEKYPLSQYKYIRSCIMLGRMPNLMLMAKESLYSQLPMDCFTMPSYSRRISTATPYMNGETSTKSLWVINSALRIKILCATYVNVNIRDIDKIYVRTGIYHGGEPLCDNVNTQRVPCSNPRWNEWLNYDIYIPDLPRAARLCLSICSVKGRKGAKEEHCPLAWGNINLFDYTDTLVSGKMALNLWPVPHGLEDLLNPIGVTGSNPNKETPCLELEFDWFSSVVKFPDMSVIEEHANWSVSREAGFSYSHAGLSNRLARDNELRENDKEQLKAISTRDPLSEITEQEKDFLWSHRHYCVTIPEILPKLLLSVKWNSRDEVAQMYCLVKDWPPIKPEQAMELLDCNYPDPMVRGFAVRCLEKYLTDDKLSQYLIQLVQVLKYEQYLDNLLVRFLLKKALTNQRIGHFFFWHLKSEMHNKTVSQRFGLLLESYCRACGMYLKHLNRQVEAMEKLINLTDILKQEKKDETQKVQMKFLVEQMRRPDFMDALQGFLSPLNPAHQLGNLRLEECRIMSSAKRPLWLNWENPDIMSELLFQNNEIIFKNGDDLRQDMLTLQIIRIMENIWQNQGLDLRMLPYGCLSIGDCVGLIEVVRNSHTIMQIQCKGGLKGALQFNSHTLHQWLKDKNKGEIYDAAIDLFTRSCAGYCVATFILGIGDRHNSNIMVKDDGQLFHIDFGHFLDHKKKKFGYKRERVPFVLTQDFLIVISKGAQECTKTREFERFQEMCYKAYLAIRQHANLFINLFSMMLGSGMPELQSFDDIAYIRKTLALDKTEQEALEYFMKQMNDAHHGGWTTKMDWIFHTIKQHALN

| SMILES | IC50 [1] [nM] | Papp A→B [2] [×10⁻⁶ cm/s] | logD [3] | hepatocyte CLint [4] [µL/min/1e6 cells] | solubility [5] [µM] | other results |
| --- | --- | --- | --- | --- | --- | --- |
| C[C@@H](Nc1cc(F)cc(F)c1)c1cc(C(=O)N2CCN(C)CC2)cn2c(=O)cc(N3CCOCC3)nc12 | 29 | 9 | 2.6 | 6 | > 1500 | – |
| CC(Nc1cc(F)cc(F)c1F)c1cc(C(=O)N(C)C)cn2c(=O)cc(N3CCOCC3)nc12 (single isomer, unassigned; (-)) | 25 | – | 2.9 | 15 | 46 (≈ 21.9 µg/mL) | – |
| Cc1cc(C(C)Nc2ccc(F)cc2)c2nc(N3CCOCC3)cc(=O)n2c1 (racemic) | 190 | – | – | – | – | – |
| Cc1ccc(NC(C)c2cc(C(=O)NCCN(C)C)cn3c(=O)cc(N4CCOCC4)nc23)cc1 (racemic) | 530 | – | – | – | – | – |
| CC(Nc1cccc(Cl)c1F)c1cc(C(=O)NCCN(C)C)cn2c(=O)cc(N3CCOCC3)nc12 (single isomer, unassigned; (-)) | 4 | 0.9 | 2.7 | – | – | Ratio [6]: 83; Ratio [7]: 48; IC50 [8]: 92 nM; IC50 [9]: 7 nM; IC50 [10]: 670 nM; IC50 [11]: 51 nM; IC50 [12]: 970 nM; fraction unbound [13]: 0.016; fraction unbound [14]: 0.033; clearance [15]: 10 mL/min/kg; bioavailability [16]: 39%; inhibition in vivo at 50 mg/kg (Mus musculus [17]): 26%; inhibition in vivo at 50 mg/kg (Mus musculus [18]): 40%; concentration at 0.5 h [19]: 21 µM; concentration at 4 h [20]: 12 µM; Ratio IC50 (Homo sapiens [21]): 240 |
| C[C@@H](Nc1cc(F)cc(F)c1)c1cc(C(=O)N2CCOCC2)cn2c(=O)cc(N3CCOCC3)nc12 | 25 | – | 2.7 | 6 | 316 (≈ 158 µg/mL) | – |
| CC(Nc1ccc(Cl)cc1)c1cc(C(=O)NCCN(C)C)cn2c(=O)cc(N3CCOCC3)nc12 (racemic) | 75 | – | – | – | – | – |
| Cc1cc(C(C)Nc2cc(F)cc(F)c2)c2nc(N3CCOCC3)cc(=O)n2c1 (stereo unspecified) | 9 | – | – | – | – | – |
| CC(Nc1ccccc1F)c1cc(C(=O)NCCN(C)C)cn2c(=O)cc(N3CCOCC3)nc12 (racemic) | 23 | 0.8 | 1.9 | – | – | – |
| CC(Nc1cccc(C(F)(F)F)c1)c1cc(C(=O)NCCN(C)C)cn2c(=O)cc(N3CCOCC3)nc12 (racemic) | 74 | – | – | – | – | – |
| CC(Nc1cccc(F)c1)c1cc(C(=O)N(C)C)cn2c(=O)cc(N3CCOCC3)nc12 (racemic) | 39 | 39 | – | 45 | 23 (≈ 10.1 µg/mL) | – |
| CC(Nc1cc(F)c(F)c(F)c1)c1cc(C(=O)N(C)C)cn2c(=O)cc(N3CCOCC3)nc12 (single isomer, unassigned; (-)) | 11 | – | – | 13 | 10 (≈ 4.75 µg/mL) | – |
| Cc1cc(C(C)Nc2cccc(Cl)c2)c2nc(N3CCOCC3)cc(=O)n2c1 (stereo unspecified) | 17 | – | – | – | – | – |
| CC(Nc1cc(F)cc(Cl)c1)c1cc(C(=O)N(C)C)cn2c(=O)cc(N3CCOCC3)nc12 (single isomer, unassigned; (-)) | 11 | – | 3.5 | 19 | – | – |
| Cc1cccc(NC(C)c2cc(C)cn3c(=O)cc(N4CCOCC4)nc23)c1 (racemic) | 81 | – | – | – | – | – |
| CC(Nc1ccccc1Cl)c1cc(C(=O)NCCN(C)C)cn2c(=O)cc(N3CCOCC3)nc12 (racemic) | 7 | – | – | – | – | – |
| CC(Nc1ccc(F)cc1)c1cc(C(=O)NCCN(C)C)cn2c(=O)cc(N3CCOCC3)nc12 (racemic) | 12 | 0.2 | 1.8 | – | – | – |
| CC(Nc1cc(F)cc(F)c1)c1cc(C(=O)N(C)CCO)cn2c(=O)cc(N3CCOCC3)nc12 (racemic) | 8 | – | 2.1 | 10 | 930 (≈ 453 µg/mL) | – |
| CC(Nc1cccc(Cl)c1)c1cc(C(=O)NCCN(C)C)cn2c(=O)cc(N3CCOCC3)nc12 (racemic) | 10 | – | – | – | – | – |
| CC(Nc1ccccc1)c1cc(C(=O)N(C)C)cn2c(=O)cc(N3CCOCC3)nc12 (single isomer, unassigned; (+)) | 156 | – | 2.4 | – | – | Ratio IC50 (Homo sapiens [22]): 50; Ratio IC50 (Homo sapiens [23]): 550; IC50 [8]: 560 nM; IC50 [9]: 11 nM; IC50 [10]: 6000 nM; IC50 [11]: 110 nM; IC50 [12]: 9600 nM; Ratio IC50 (Homo sapiens [21]): 60 |
| CC(Nc1ccccc1)c1cc(C(=O)NCCN(C)C)cn2c(=O)cc(N3CCOCC3)nc12 (single isomer, unassigned; (-)) | 8 | 0.2 | 1.7 | – | – | IC50 [8]: 370 nM; IC50 [9]: 8 nM; IC50 [10]: 6900 nM; IC50 [11]: 85 nM; IC50 [12]: 2200 nM |
| CC(Nc1cccc(F)c1)c1cc(C(=O)NCCN(C)C)cn2c(=O)cc(N3CCOCC3)nc12 (racemic) | 2 | 0.3 | 2 | – | – | – |
| CC(Nc1cccc(F)c1F)c1cc(C(=O)N(C)C)cn2c(=O)cc(N3CCOCC3)nc12 (racemic) | 73 | – | 2.7 | 9 | 28 (≈ 12.8 µg/mL) | – |

Source: ChEMBL document CHEMBL3351561, “Discovery of 9-(1-anilinoethyl)-2-morpholino-4-oxo-pyrido[1,2-a]pyrimidine-7-carboxamides as PI3Kβ/δ inhibitors for the treatment of PTEN-deficient tumours” (Bioorg Med Chem Lett, 2014)
